From PMC3817326 (British Journal of Cancer, 2013)

Legend:
Ki-67 = conditions: after 5 days of treatment; ref Li et al, 2012; cited from earlier work
[1] = Transwell permeability assay across caco-2 monolayers; assay type: in vitro ADME, human; conditions: human, Caco-2
In short: (§1)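 Caco-2 monolayers in transwells were used to measure apical-to-basal absorption (PappA–B) and basal-to-apical secretion (PappB–A). Efflux ratio was calculated as PappB–A/PappA–B. Runs were made with or without ABC transporter inhibitors (FTC for ABCG2, verapamil for ABCB1), with vinblastine as an ABCB1 reference substrate.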

[2] = test system: caspase 3/7 activity in HCT-116 cells; assay: Caspase 3/7 assay; assay type: cell-based, human; conditions: 24 h
In short: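 Treated cells were transferred to opaque plates and incubated 1 h with a luminogenic caspase 3/7 reagent. Luminescence on a microplate counter gave caspase 3/7 activity, normalised to protein content.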

caco-2 monolayers = assay: Transwell permeability assay across caco-2 monolayers; assay type: in vitro ADME, human; conditions: compounds tested at 10 μM
In short: as §1

[3] = test system: A2780^AD cells, overexpressing ABCB1; assay: Growth inhibition in doxorubicin-resistant A2780AD cells vs parental A2780; assay type: cell-based
[4] = Metabolic stability in mouse S9 fractions; assay type: in vitro ADME; conditions: 60 min incubation with NADPH and mouse S9 fractions

SMILES: CO[C@H]1C[C@@H]2CC[C@@H](C)[C@@](O)(O2)C(=O)C(=O)N2CCCC[C@H]2C(=O)O[C@H]([C@H](C)C[C@@H]2CC[C@@H](OCCO)[C@H](OC)C2)CC(=O)[C@H](C)/C=C(\C)[C@@H](O)[C@@H](OC)C(=O)[C@H](C)C[C@H](C)/C=C/C=C/C=C/1C [everolimus]
- Decrease in Ki-67 (Ki-67): 1.6 fold

SMILES: CC[C@]1(O)C[C@@H]2CN(CCc3c([nH]c4ccccc34)[C@@](C(=O)OC)(c3cc4c(cc3OC)N(C)[C@H]3[C@@](O)(C(=O)OC)[C@H](OC(C)=O)[C@]5(CC)C=CCN6CC[C@]43[C@@H]65)C2)C1 [vinblastine]
- efflux ratio at 10 μM [1]: 8

SMILES: CC(C)c1cnn2c(NCc3ccccc3)cc(NCCCCCCN)nc12 [BS-181]
- Caspase 3/7 activity [2]: only at the highest concentration tested
- Permeability PappA–B across caco-2 cells (caco-2 monolayers): poorly absorbed
- Potency in A2780^AD cells compared with parental A2780 [3]: equipotent

SMILES: CC[C@H](CO)Nc1nc(NCc2ccccc2)c2ncn(C(C)C)c2n1 [roscovitine]
- Parent compound remaining [4]: < 10%
